pIC50: −log10 of the molar value.
How the values were obtained:
DU-145 [1] = assay: Antiproliferative activity in human DU145 cells by sulforhodamine B assay; type: functional, cell-based
Procedure, shortened: (§1)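 Cells grown in D-MEM with 10% (v/v) FBS, 100 U/mL penicillin G and 100 μg/mL streptomycin, at 37 °C under 5% CO2 and 95% humidity. Cytotoxic and antiproliferative effects were measured by the sulforhodamine B method of Skehan et al. CC50 (cytotoxic) or IC50 (antiproliferative) is the concentration giving 50% growth reduction. Docetaxel was the positive control. Triplicate tests.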

[2] = Selectivity index, ratio of cytotoxic CC50 for African green monkey Vero cells to cytotoxic CC50 for human MDA-MB-231 cells; type: toxicity; details: Vero cells versus MDA-MB-231 cells, read-out: Selectivity Index
Procedure, shortened: (§2)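 Selectivity index for harmfulness to normal cells: the normal-cell (Vero or HEK293) CC50 or IC50 over the cancer-cell value from the same assay type. Each value is from sulforhodamine B growth-reduction tests done in triplicate in D-MEM/10% FBS at 37 °C, 5% CO2.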

HEp-2 [3] = assay: Cytotoxic activity in human Hep2 cells by sulforhodamine B assay; type: functional
Procedure, shortened: (§3)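 Cell lines grown in D-MEM with 10% (v/v) FBS, 100 U/mL penicillin G and 100 μg/mL streptomycin at 37 °C, 5% CO2, 95% humidity. Cytotoxicity was measured by the Skehan method. CC50 was taken as the concentration that reduces cell growth by 50%. Docetaxel served as positive control, and each test was run in triplicate.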

[4] = Cytotoxic activity in African green monkey Vero cells by sulforhodamine B assay; type: cell-based; details: chlorocebus sabaeus; procedure, shortened: as §1
[5] = Selectivity index, ratio of antiproliferative IC50 for African green monkey Vero cells to antiproliferative IC50 for human SiHa cells; type: toxicity; details: Vero cells versus SiHa cells, read-out: Ratio IC50; procedure, shortened: as §2
MDA-MB-231 [6] = assay: Antiproliferative activity in human MDA-MB-231 cells by sulforhodamine B assay; type: functional, cell-based; procedure, shortened: as §1
[7] = Selectivity index, ratio of cytotoxic CC50 for African green monkey Vero cells to cytotoxic CC50 for human SiHa cells; type: toxicity; details: Vero cells versus SiHa cells, read-out: Selectivity Index; procedure, shortened: as §2
KB [8] = assay: Antiproliferative activity in human KB cells by sulforhodamine B assay; type: functional, cell-based; procedure, shortened: as §1
[9] = Selectivity index, ratio of antiproliferative IC50 for African green monkey Vero cells to antiproliferative IC50 for human Hep2 cells; type: toxicity; details: Vero cells versus Hep2 cells, read-out: Ratio IC50; procedure, shortened: as §2
HEp-2 [10] = assay: Antiproliferative activity in human Hep2 cells by sulforhodamine B assay; type: functional, cell-based; procedure, shortened: as §1
[11] = Selectivity index, ratio of cytotoxic CC50 for African green monkey Vero cells to cytotoxic CC50 for human DU145 cells; type: toxicity; details: Vero cells versus DU145 cells, read-out: Selectivity Index; procedure, shortened: as §2
HeLa [12] = assay: Cytotoxic activity in human HeLa cells by sulforhodamine B assay; type: functional; procedure, shortened: as §3
Vero = assay: Antiproliferative activity in African green monkey Vero cells by sulforhodamine B assay; type: cell-based; details: Chlorocebus sabaeus; procedure, shortened: as §1
[13] = Selectivity index, ratio of cytotoxic CC50 for African green monkey Vero cells to cytotoxic CC50 for human MCF7 cells; type: toxicity; details: Vero cells versus MCF7 cells, read-out: Selectivity Index; procedure, shortened: as §2
KB [14] = assay: Cytotoxic activity in human KB cells by sulforhodamine B assay; type: functional; procedure, shortened: as §3
[15] = Selectivity index, ratio of cytotoxic CC50 for African green monkey Vero cells to cytotoxic CC50 for human KB cells; type: toxicity; details: Vero cells versus KB cells, read-out: Selectivity Index; procedure, shortened: as §2
[16] = Selectivity index, ratio of antiproliferative IC50 for African green monkey Vero cells to antiproliferative IC50 for human KB cells; type: toxicity; details: Vero cells versus KB cells, read-out: Ratio IC50; procedure, shortened: as §2
HEK293 = assay: Antiproliferative activity in HEK293 cells by sulforhodamine B assay; type: cell-based; details: Homo sapiens; procedure, shortened: as §1
MDA-MB-231 [17] = assay: Cytotoxic activity in human MDA-MB-231 cells by sulforhodamine B assay; type: functional; procedure, shortened: as §3
MCF7 [18] = assay: Antiproliferative activity in human MCF7 cells by sulforhodamine B assay; type: functional, cell-based; procedure, shortened: as §1
HeLa [19] = assay: Antiproliferative activity in human HeLa cells by sulforhodamine B assay; type: functional, cell-based; procedure, shortened: as §1
[20] = Cytotoxic activity in HEK293 cells by sulforhodamine B assay; type: cell-based; details: human; procedure, shortened: as §1
SiHa [21] = assay: Cytotoxic activity in human SiHa cells by sulforhodamine B assay; type: functional; procedure, shortened: as §3
[22] = Selectivity index, ratio of antiproliferative IC50 for African green monkey Vero cells to antiproliferative IC50 for human MCF7 cells; type: toxicity; details: Vero cells versus MCF7 cells, read-out: Ratio IC50; procedure, shortened: as §2
MCF7 [23] = assay: Cytotoxic activity in human MCF7 cells by sulforhodamine B assay; type: functional; procedure, shortened: as §3
SiHa [24] = assay: Antiproliferative activity in human SiHa cells by sulforhodamine B assay; type: functional, cell-based; procedure, shortened: as §1
DU-145 [25] = assay: Cytotoxic activity in human DU145 cells by sulforhodamine B assay; type: functional; procedure, shortened: as §3

Molecule `C=C(C)[C@@H]1CC[C@]2(C(=O)O)CC[C@]3(C)[C@H](CC[C@@H]4[C@@]5(C)CC[C@@H](O)[C@](C)(CO)[C@@H]5CC[C@]43C)[C@@H]12` has a pIC50 (DU-145 [1]) of less than 3.30, a selectivity ratio [2] of 1.3 and a CC50 (HEp-2 [3]) greater than 500 µM. The CC50 [4] was greater than 500 µM, the selectivity ratio [5] was 1.6 and the pIC50 (MDA-MB-231 [6]) was 3.30 to 3.77. It also gave a selectivity ratio [7] of 4.7, a pIC50 (KB [8]) of 3.30 to 4.90 and a selectivity ratio [9] of 1.3. The pIC50 (HEp-2 [10]) was 3.30 to 4.12, the selectivity ratio [11] was 1.8 and the CC50 (HeLa [12]) was 120 to 153 µM. The pIC50 (Vero) was less than 3.30, the selectivity ratio [13] was 3 and the CC50 (KB [14]) was 24.1 to 500 µM. For the same molecule, the selectivity ratio [15] was 18.3, the selectivity ratio [16] was 18.3 and the pIC50 (HEK293) was 3.30 to 4.02. For the same molecule, the CC50 (MDA-MB-231 [17]) was 71.2 to 91.1 µM, the pIC50 (MCF7 [18]) was 3.30 to 4.31 and the pIC50 (HeLa [19]) was less than 3.30. For the same molecule, the CC50 [20] was 95.8 to 500 µM, the CC50 (SiHa [21]) was 20.3 to 110 µM and the selectivity ratio [22] was 1.9. For the same molecule, the CC50 (MCF7 [23]) was 31.7 to 98.5 µM, the pIC50 (SiHa [24]) was 3.30 to 4.24 and the CC50 (DU-145 [25]) was 53.1 to 97.2 µM.
